# Rows were chosen to be rich in hits. Some 2.1% of all compounds tested hit in one or more screens of this group.
# APJ antag: antagonists of human apelin receptor APJ, primary screen, CHO-K1 cells, beta-arrestin complementation, luminescence. inhibition, % at 20 µM. 330,000 tested, 0.32% active. AID 2521, 2010;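 active = inhibition above about 40% at 20 µM, limit read from the data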;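 note: cells challenged with 10 nM apelin-13 agonist together with compound; plate controls were apelin-13 plus DMSO wells for no effect and DMSO wells lacking apelin-13 for full effect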
# APJ agonist: agonists of human apelin receptor APJ, primary screen, CHO-K1 cells, PathHunter beta-arrestin, luminescence; activation, % at 20 µM; 0% DMSO wells, 100% apelin; 330,000 tested, 0.11% active; P35414;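 active = activation more than six SD over the plate average, tested at 20 µM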;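 note: 0% = DMSO alone and 100% = apelin-13 at 10 nM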
#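 Material: CHO-K1 APJ beta-arrestin complementation cell line; Input: cell density 1000 per well; Incubation: compound stimulation 90 min at 25 °C, detection 60 min; Signal: luminescence from split beta-galactosidase complementation, Galacton Star/Emerald II substrate; Controls: DMSO-only wells as negative, 10 nM Apelin-13 as positive control.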
# CXCR6 inh: CXCR6 receptor inhibitors, primary screen, cell-based, beta-arrestin, luminescence, CHO-K1 PathHunter, 1536-well | inhibition, % at 20 µM | 360,000 tested, 0.36% active | C-X-C chemokine receptor type 6 (Homo sapiens), O00574; in the data active = inhibition above about 34%, passing the limit was not always enough;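 note: antagonist mode with CXCL16 agonist at 10 nM final; 0% = 10 nM CXCL16 with DMSO and 100% = unstimulated wells without agonist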
# EBI2 antag: EBI2 receptor antagonists, beta-arrestin recruitment, primary screen, cell-based, luminescence, 7a,25-OHC stimulation, uHTS | G-protein coupled receptor 183 (Homo sapiens), P32249 | 7a,25-OHC stimulated | inhibition, % at 5 µM | 360,000 tested, 0.81% active; in the data active = inhibition above about 38%;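 note: enzyme fragment complementation signal reports receptor beta-arrestin coupling in cells; 0% = agonist plus DMSO wells and 100% = wells without agonist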
# Target sequence (P32249 whole entry, looked up, the tested form may be a part): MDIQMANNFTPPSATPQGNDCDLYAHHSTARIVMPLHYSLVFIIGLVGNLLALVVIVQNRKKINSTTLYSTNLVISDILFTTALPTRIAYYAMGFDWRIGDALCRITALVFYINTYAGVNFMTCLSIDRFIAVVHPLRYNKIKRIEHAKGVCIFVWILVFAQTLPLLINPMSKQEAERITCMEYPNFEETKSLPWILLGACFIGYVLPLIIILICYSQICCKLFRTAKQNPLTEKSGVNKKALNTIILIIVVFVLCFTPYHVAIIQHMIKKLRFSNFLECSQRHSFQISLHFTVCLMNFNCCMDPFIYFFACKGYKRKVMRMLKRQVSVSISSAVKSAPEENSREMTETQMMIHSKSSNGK
# HTR2A ag: mouse Htr2a agonists via beta-arrestin recruitment, primary screen, cell-based, luminescence. AID 624169, 2012. CHO-K1 mHTR2A beta-arrestin complementation; percent of 30 µM serotonin response. 5-hydroxytryptamine receptor 2A (Mus musculus), P35363. activation, % at 7.6 µM. 360,000 tested, 0.66% active;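 active = activation above a run cutoff, the mean activation of all tested compounds plus 3 SD, cut at about 14% in these data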;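 note: 0% = plate median of compound wells and 100% = 30 µM serotonin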
# CCR6 antag: CCR6 receptor antagonists, primary screen, cell-based, CHO-K1, luminescence, beta-arrestin, uHTS; inhibition, % at 20 µM; C-C chemokine receptor type 6 (Homo sapiens), P51684; CHO-K1 CCR6 PathHunter beta-arrestin, CCL20-stimulated; 340,000 tested, 0.49% active;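 active = compounds whose inhibition of the agonist-driven luminescence signal at 20 µM reaches about 50%, limit read from the data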;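 note: cells stimulated with CCL20 at 14 nM final; plate controls were DMSO with CCL20 for no effect and DMSO without agonist for full effect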
# EBI2 conf: EBI2 antagonist hit retest, beta-arrestin, confirmation, cell-based, single concentration, luminescence, 7a,25-OHC stimulation | shares compounds with EBI2 antag | 7a,25-OHC antagonism | inhibition, % at 5 µM | 2,400 tested, 29% active | AID 651997, 2013;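 active = inhibition of at least 50%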
# EBI2 agonist: EBI2 agonist activity of antagonist hits, confirmation, counter-screen for EBI2 antagonist project, cell-based, single concentration, agonist mode, luminescence. shares compounds with EBI2 antag. EBI2-expressing cells, 60 min; 0% vehicle, 100% 7α,25-dihydroxycholesterol control. activation, % at 5 µM. 2,400 tested, under 10 active. AID 652000, 2013;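 active = activation of at least 50%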
# bGal counter: E. coli beta-galactosidase enzyme inhibition, confirmation, counter-screen for EBI2 antagonist project, biochemical, luminescence, single concentration; shares compounds with EBI2 antag; 2,400 tested, 1% active; purified beta-galactosidase, luminescent Galacton Star, 15 min; inhibition, % at 5 µM;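 active = replicate-average signal at least 3 plate SD below neutral wells, shown as high inhibition, flagging enzyme-inhibiting false positives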;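 note: 0% = DMSO wells with enzyme and 100% = wells lacking enzyme; higher means stronger loss of beta-gal luminescence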
# The depositor's hits bear a star; nt = no result given.
SMILES,APJ antag,APJ agonist,CXCR6 inh,EBI2 antag,HTR2A ag,CCR6 antag,EBI2 conf,EBI2 agonist,bGal counter
COc1ccc(CNC2CCSc3ccccc32)cc1OC (configuration not stated),-2,-3,-3,-9,-1,15,nt,nt,nt
Cc1ccc(OCCC(=O)NNC(=O)c2ccccc2F)cc1,16,-3,6,0,1,4,nt,nt,nt
CCCC1NC(=O)c2cc3ccccc3cc2-n2c1nc1ccc(C)cc1c2=O (configuration not stated),nt,nt,-8,57*,1,nt,44,2,7
CCOC(=O)NC(=O)/C(C#N)=N/Nc1ccc(F)cc1,18,-6,-1,78*,0,6,11,1,-14
O=C(CC1CCCC1)NNC(=O)c1ccc(Br)cc1,-1,-4,2,34,-2,-6,nt,nt,nt
Cc1ccc(C)c(S(=O)(=O)N2CCN(C(=O)c3ccc4ccccc4n3)CC2)c1,-9,-4,2,50*,-1,11,41,1,4
CC1CCCCN1C(=O)COC(=O)CSc1ccc(C(N)=O)cc1[N+](=O)[O-] (configuration not stated),nt,nt,12,1,-2,11,nt,nt,nt
O=S(=O)(CC(O)COc1ccc(Br)cc1)c1ccccc1 (configuration not stated),19,-4,-4,45*,3,12,18,-2,-6
O=C(/C=C/c1ccccc1F)N1CCN(c2ccccn2)CC1,8,-3,-10,45*,-3,9,32,0,5
COc1cc(/C=N/NC(=O)c2ccc(F)cc2)ccc1OC(=O)c1ccco1,-25,2,-4,-12,1,-5,nt,nt,nt
COc1cc(CN2CCCCC2C(=O)Nc2ccc(Oc3ccccc3)nc2)ccc1O (configuration not stated),-23,2,-4,87*,-1,18,50*,0,3
CCOc1ccc(NC(=S)Nc2cccnc2)cc1,18,-1,0,58*,3,-8,24,-1,-10
CC(=O)Nc1ccc(C(=O)Nc2ccc(S(=O)(=O)N3CCOCC3)cc2)cc1,-1,-3,1,1,-2,-2,nt,nt,nt
COc1cccc(NC(=O)Cn2c3ccccc3c3nc4n(c(=O)c32)CCCS4)c1,6,0,0,83*,5,11,50,1,4
CCN(CC)C(=O)[C@H]1C[C@H](CC(=O)NCc2ccc(OC)c(OC)c2)C(=O)N2CCc3c([nH]c4ccc(Cl)cc34)[C@]12C,nt,nt,-2,10,-4,36,nt,nt,nt
COc1ccc(S(=O)(=O)N2CCC(C(=O)NCCc3c[nH]c4ccccc34)CC2)cc1,1,-1,-6,45*,5,1,18,0,9
COc1ccc2nc(NC(=O)c3cc(C)oc3C)sc2c1,1,-2,-3,6,1,11,nt,nt,nt
Cc1cc(C)cc(C(=O)Nc2cc3c4c(c2)CC(=O)N4CCC3)c1,-25,2,7,2,-3,11,nt,nt,nt
CN(CC(=O)Nc1ccc(OC(F)(F)F)cc1)C(=O)c1ccccc1SCC(=O)N1CCCC1,nt,nt,4,1,-1,-1,nt,nt,nt
CCCCCCCCN1C(=O)[C@H](CC(=O)N2CCCCC2)C[C@@]2(C(=O)OC)CCCCC=C12,nt,nt,9,12,0,nt,nt,nt,nt
COc1cc(/C=C(\C#N)C(=O)NC2CCCCC2C)ccc1OS(=O)(=O)c1ccc(C)cc1 (configuration not stated),4,2,-3,62*,-3,12,69*,1,-3
CCOCCc1nnc(NC(=O)CS(=O)(=O)c2ccc(C)cc2)s1,5,-3,0,-9,5,-4,nt,nt,nt
CCOc1ccc(NC(=S)N(CCc2c(C)[nH]c3ccc(C)cc23)Cc2cccnc2)cc1,3,-5,9,24,-3,-2,nt,nt,nt
CCOC(=O)c1ccc(NC(=O)c2nc[nH]c2C(=O)N[C@@H](CC(C)C)C(=O)OC(C)(C)C)cc1,-14,0,-8,-12,4,9,nt,nt,nt
Cc1ccccc1-c1cccc([C@@H]2C[C@H]3[C@H](CON3C)CN2Cc2cc(Cl)cc(Cl)c2)c1,nt,nt,0,11,-3,21,nt,nt,nt
SMILES,APJ antag,APJ agonist,CXCR6 inh,EBI2 antag,HTR2A ag,CCR6 antag,EBI2 conf,EBI2 agonist,bGal counter
CSc1ccc(CN(C)C(=O)c2cc(=O)c3ccccc3o2)cc1,14,-3,-2,78*,-2,19,60*,-1,-14
COc1ccccc1N1CCN(C(=O)c2ccc3[nH]c(C)c(C)c3c2)CC1,-14,-2,3,76*,-3,10,45,0,-12
COCCNC(=O)C1(C)CCCN(C(=O)c2ccccc2F)C1 (configuration not stated),nt,nt,-6,-6,3,nt,nt,nt,nt
Cc1ccc(NC(=O)c2cc(C(C)(C)C)nn2Cc2ccccc2)cc1,6,5,-1,8,2,-12,nt,nt,nt
CCCCn1nnnc1C(c1ccc(OC)cc1)N1CCN(C/C=C/c2ccccc2)CC1 (configuration not stated),nt,nt,19,58*,-4,nt,25,2,12
O=C(NCc1ccc(Cl)cc1)N1CCN(S(=O)(=O)c2ccccc2)CC1,7,-1,-5,45*,1,14,25,0,9
CSc1ccc(C2=CC(=O)C[C@H](c3ccc(F)cc3)C2)cc1,10,-4,2,66*,-2,28,50*,-1,-7
O=C1[C@@H]2Cc3c([nH]c4ccccc34)C(c3cccc([N+](=O)[O-])c3)N2C(=O)CN1C1CCN(Cc2ccccc2)CC1 (some centres not stated),1,-3,10,41*,7,nt,37,0,5
N#Cc1ccc(Oc2ncccn2)cc1,-15,4,-3,13,4,-9,nt,nt,nt
